In ChEMBL document CHEMBL5096224, “First-in-Class Dual Mechanism Ferroptosis-HDAC Inhibitor Hybrids” (J Med Chem, 2022):
pIC50: −log10 of the molar value. Active and inactive are the calls of the source. The rule behind the calls is not given here.

Legend:
NCI-H522 [1] = experiment: Cytotoxicity against human NCI-H522 cells assessed as reduction in cell viability incubated for 30 mins by methylene blue staining based analysis; settings: NCI-H522, 0.5 h
HCT-116 = experiment: Cytotoxicity against human HCT-116 cells assessed as reduction in cell viability incubated for 30 mins by methylene blue staining based analysis; settings: HCT-116, 0.5 h
[2] = molecular target: Protein deacetylase HDAC6 (Homo sapiens) (UniProt Q9UBN7); experiment: Inhibition of HDAC6 in human NCI-H522 cells assessed as increase in acetylation of tubulin at 5 uM measured for 3 days by Western blot analysis; type: cell-based; settings: time 3.0 day
Histone deacetylase 1 = Histone deacetylase 1 (Homo sapiens, UniProt Q13547); experiment: Inhibition of full length his6/FLAG-tagged human recombinant HDAC1(1 to 482 residues) expressed in Sf9 insect cells
Histone deacetylase 2 = Histone deacetylase 2 (Homo sapiens, UniProt Q92769)
[3] = molecular target: T1, Protein deacetylase HDAC6 (Homo sapiens, UniProt Q9UBN7); experiment: Inhibition of full length C-terminal FLAG-tagged human recombinant HDAC6 expressed inSf9 insect cells; design: species or system Sf9
T1 sequence (Q9UBN7 whole entry): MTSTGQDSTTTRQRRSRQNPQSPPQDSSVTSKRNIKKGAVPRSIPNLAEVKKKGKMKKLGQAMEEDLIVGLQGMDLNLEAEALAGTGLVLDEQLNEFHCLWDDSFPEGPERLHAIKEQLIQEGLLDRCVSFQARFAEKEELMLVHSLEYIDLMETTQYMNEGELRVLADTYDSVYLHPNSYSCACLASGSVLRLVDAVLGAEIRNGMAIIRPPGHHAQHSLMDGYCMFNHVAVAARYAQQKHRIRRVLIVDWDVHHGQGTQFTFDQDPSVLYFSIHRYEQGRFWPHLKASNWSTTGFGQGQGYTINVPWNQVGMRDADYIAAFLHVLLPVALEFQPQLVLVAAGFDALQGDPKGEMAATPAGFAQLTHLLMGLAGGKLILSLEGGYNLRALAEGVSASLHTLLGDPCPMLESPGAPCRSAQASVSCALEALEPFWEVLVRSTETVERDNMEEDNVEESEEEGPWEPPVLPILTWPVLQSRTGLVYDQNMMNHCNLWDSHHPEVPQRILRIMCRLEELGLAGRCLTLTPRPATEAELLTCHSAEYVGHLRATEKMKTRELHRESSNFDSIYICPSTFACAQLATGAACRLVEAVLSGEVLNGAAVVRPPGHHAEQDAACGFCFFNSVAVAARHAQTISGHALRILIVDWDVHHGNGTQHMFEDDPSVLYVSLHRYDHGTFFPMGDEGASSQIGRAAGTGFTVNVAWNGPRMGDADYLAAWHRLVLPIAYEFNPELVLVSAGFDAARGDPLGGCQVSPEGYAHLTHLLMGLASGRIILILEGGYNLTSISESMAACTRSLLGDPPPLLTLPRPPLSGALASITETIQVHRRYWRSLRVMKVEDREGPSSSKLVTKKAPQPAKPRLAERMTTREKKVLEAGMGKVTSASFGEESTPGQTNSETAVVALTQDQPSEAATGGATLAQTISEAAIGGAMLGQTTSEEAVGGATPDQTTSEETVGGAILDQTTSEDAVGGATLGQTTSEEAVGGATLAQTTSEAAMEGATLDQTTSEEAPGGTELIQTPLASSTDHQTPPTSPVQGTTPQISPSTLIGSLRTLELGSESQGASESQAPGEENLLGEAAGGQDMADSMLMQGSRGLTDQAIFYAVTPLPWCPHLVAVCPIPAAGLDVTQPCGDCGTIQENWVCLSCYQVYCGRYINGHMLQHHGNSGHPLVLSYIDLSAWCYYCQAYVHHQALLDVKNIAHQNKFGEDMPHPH

Histone deacetylase 3 = Histone deacetylase 3 (Homo sapiens, UniProt O15379); experiment: Inhibition of full length C-terminal his6/FLAG-tagged human recombinant HDAC3 ([…]) expressed in Sf9 insect cells
Histone deacetylase 8 = molecular target: T2, Histone deacetylase 8 (Homo sapiens, UniProt Q9BY41); experiment: Inhibition of full length C-terminal his-tagged human recombinant HDAC8 expressed in Sf9 insect cells
T2 sequence (Q9BY41 whole entry): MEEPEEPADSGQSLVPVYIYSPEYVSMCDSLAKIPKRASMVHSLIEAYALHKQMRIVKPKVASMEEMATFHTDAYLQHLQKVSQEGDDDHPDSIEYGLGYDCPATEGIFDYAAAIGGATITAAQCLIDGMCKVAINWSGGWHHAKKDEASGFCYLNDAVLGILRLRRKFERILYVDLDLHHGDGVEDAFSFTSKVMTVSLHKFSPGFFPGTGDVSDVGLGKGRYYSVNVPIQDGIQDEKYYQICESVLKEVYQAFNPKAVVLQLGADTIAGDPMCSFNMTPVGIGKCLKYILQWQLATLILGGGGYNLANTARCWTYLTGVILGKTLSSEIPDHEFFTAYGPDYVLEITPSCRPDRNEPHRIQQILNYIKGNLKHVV

NCI-H522 [4] = experiment: Cytotoxicity against human NCI-H522 cells assessed as reduction in cell survival at 1 to 5 uM incubated for 3 days in presence of ferroptosis inhibitor, liproxstatin-1 by methylene blue staining based analysis; type: functional; settings: dose 1-5 µM, time 3.0 day
NCI-H522 [5] = experiment: Cytotoxicity against human NCI-H522 cells assessed as reduction in cell survival at 1 to 5 uM incubated for 3 days in presence of 2-Bromo-N-(7-(hydroxyamino)-7-oxoheptyl)thiazole-4-carboxamide by methylene blue staining based analysis; type: functional; settings: dose 1-5 µM, time 3.0 day
Method in brief: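 Cells (5000/well, n = 3, DMEM with 10% serum, 37 °C, 5% CO2) were treated the day after plating and kept for three days. […] Survival was expressed relative to DMSO.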

[6] = Neurotoxicity in human SH-SY5Y cells assessed as decrease in cell viability at 1.665 to 6.665 uM incubated for 3 days; type: toxicity, cell-based; settings: 72 h, dose 1.665-6.665 µM, time 3 day
Method in brief: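 SH-SY5Y cells were grown on poly-D-lysine in DMEM/F12 with 10% FBS and seeded at 15,000/well 36 h before dosing, with DMSO as vehicle. Viability was read by MTT: 2 h at 37 °C, then solubilization for 1 h and absorbance at 570. Data are triplicates from three separate experiments.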

NCI-H522 [7] = experiment: Cytotoxicity against human NCI-H522 cells assessed as reduction in cell survival at […] incubated for 3 days by methylene blue staining based analysis; type: functional; settings: dose 2.5 µM, time 3.0 day
Histone deacetylase 4 = Histone deacetylase 4 (Homo sapiens, UniProt P56524); experiment: Inhibition of […] N-terminal GST/C-terminal his-tagged human recombinant HDAC4 (627 to 1084 residues) expressed in Sf9 insect cells
Histone deacetylase 4, sequence (P56524 whole entry, the tested form may be a part): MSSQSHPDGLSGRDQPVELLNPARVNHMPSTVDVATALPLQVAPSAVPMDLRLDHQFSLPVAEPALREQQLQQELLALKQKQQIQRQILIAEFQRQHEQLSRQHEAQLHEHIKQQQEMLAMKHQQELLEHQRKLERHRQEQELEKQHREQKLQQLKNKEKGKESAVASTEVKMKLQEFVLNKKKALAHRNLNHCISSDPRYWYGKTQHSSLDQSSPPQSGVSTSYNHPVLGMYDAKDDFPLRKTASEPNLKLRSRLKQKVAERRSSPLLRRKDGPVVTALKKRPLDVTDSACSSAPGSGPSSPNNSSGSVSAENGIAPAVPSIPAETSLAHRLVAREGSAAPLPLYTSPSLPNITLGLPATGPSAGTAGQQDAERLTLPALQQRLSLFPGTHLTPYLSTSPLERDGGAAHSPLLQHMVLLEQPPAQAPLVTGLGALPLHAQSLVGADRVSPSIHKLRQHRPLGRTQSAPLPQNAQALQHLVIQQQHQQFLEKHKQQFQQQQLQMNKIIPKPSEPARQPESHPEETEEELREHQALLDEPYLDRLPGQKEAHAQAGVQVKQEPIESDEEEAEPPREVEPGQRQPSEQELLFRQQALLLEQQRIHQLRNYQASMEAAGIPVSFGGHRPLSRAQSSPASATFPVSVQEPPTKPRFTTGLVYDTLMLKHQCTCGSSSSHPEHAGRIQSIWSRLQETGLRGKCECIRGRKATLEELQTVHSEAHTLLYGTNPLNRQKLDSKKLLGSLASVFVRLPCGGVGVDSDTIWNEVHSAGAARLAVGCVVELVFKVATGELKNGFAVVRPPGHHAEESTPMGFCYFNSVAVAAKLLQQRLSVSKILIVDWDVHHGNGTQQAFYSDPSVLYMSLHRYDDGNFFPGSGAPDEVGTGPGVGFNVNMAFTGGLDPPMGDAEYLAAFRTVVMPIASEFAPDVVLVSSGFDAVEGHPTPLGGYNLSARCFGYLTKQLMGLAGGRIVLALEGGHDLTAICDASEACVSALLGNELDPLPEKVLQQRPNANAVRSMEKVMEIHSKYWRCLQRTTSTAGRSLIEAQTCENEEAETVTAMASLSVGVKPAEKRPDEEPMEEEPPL

Histone deacetylase 3, sequence (O15379 whole entry): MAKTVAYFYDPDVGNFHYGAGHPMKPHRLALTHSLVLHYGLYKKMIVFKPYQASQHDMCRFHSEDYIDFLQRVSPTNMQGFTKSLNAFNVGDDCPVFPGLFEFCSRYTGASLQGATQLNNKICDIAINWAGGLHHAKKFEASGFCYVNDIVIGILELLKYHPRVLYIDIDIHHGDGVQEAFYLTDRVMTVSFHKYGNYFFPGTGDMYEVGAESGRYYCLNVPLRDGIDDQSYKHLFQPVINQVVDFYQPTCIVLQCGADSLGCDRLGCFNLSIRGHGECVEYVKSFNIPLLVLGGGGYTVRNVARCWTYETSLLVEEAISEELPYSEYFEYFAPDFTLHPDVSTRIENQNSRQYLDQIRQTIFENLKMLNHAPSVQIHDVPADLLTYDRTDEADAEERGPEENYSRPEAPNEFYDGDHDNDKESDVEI
Histone deacetylase 1, sequence (Q13547 whole entry, the tested form may be a part): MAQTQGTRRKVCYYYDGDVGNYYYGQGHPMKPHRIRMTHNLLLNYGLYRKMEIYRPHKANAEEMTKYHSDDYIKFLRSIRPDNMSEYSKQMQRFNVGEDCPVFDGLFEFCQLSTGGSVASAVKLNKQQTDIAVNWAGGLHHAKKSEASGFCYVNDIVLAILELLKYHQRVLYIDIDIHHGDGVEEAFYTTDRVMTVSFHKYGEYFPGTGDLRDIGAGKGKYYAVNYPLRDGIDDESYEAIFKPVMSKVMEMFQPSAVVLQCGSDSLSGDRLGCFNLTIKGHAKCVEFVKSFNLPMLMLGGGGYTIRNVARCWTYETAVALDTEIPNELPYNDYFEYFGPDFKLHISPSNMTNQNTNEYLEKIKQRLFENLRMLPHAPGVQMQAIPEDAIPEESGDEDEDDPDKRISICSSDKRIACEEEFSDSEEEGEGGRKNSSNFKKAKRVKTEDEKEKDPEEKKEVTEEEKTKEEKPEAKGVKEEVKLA
Histone deacetylase 2, sequence (Q92769 whole entry): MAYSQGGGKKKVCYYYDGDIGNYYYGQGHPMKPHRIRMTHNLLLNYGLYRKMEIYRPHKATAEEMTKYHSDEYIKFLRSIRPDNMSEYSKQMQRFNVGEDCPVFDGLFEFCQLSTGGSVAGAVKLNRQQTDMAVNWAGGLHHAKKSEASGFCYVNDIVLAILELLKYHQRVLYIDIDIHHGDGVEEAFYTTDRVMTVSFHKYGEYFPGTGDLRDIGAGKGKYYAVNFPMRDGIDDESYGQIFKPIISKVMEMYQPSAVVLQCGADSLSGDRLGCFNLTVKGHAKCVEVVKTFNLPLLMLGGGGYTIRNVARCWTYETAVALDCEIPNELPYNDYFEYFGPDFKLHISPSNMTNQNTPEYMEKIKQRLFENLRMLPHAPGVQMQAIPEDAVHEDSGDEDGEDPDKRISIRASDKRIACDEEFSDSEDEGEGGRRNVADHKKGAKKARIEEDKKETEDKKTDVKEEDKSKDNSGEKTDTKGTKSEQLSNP

| SMILES | inhibition [2] | pIC50 (Histone deacetylase 1) | pIC50 (Histone deacetylase 2) | pIC50 [3] | pIC50 (Histone deacetylase 3) | pIC50 (Histone deacetylase 8) | pIC50 (Histone deacetylase 4) | pIC50 (NCI-H522 [1]) | pIC50 (HCT-116) | Activity (NCI-H522 [4]) | Activity (NCI-H522 [5]) | Activity [6] | Activity (NCI-H522 [7]) |
| --- | --- | --- | --- | --- | --- | --- | --- | --- | --- | --- | --- | --- | --- |
| C#Cc1nc(C=CCCCCCC(=O)NO)cs1 |  |  |  |  |  |  |  | 5.78 | 5.47 |  |  |  |  |
| C#Cc1nc(/C=C/C(=O)NO)cs1 | Active | 6.05 | 5.77 | 6.80 | 5.96 | 5.74 |  |  |  |  |  |  |  |
| C#Cc1nc(C(=O)NCCCCCCC(=O)OC)cs1 |  |  |  |  |  |  |  |  |  | Active | Active | Toxic |  |
| C#Cc1nc(/C=C/C=C/C(=O)NO)cs1 |  | 6.00 | 5.92 | 6.80 | 5.51 | 6.17 | 5.68 |  |  |  |  |  | Active |

Now from value to compound, other results behind:

| inhibition [2] | pIC50 (Histone deacetylase 1) | pIC50 (Histone deacetylase 2) | pIC50 [3] | pIC50 (Histone deacetylase 3) | pIC50 (Histone deacetylase 8) | pIC50 (Histone deacetylase 4) | SMILES | pIC50 (NCI-H522 [1]) | pIC50 (HCT-116) | Activity (NCI-H522 [4]) | Activity (NCI-H522 [5]) | Activity [6] | Activity (NCI-H522 [7]) |
| --- | --- | --- | --- | --- | --- | --- | --- | --- | --- | --- | --- | --- | --- |
|  | 6.89 |  | 7.60 | 6.52 | 6.33 |  | C#Cc1nc(/C=C\CCCCCC(=O)NO)cs1 | 5.97 | 5.92 | Active |  |  |  |
|  | 7.14 |  | 8.00 | 7.04 | 6.57 | 5.07 | C#Cc1nc(/C=C/CCCCCC(=O)NO)cs1 | 5.80 | 5.30 |  |  |  |  |
